These results are taken from ChEMBL document CHEMBL1811772, “Identification of ostruthin from Peucedanum ostruthium rhizomes as an inhibitor of vascular smooth muscle cell proliferation” (J Nat Prod, 2011).

Activity calls are given as the source filed them. The calls are words filed in the database; no cut-off is given here.

One data set relates to VSMC. The data set can be described thus: Antiproliferative activity against serum-stimulated primary rat aortic VSMC at 30 uM after 30 mins by resazurin conversion assay. Type of data set: functional, tissue-based. Conditions: Aorta. The gist of the method:
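Primary rat aortic VSMC were serum-starved 24 h, pretreated 30 min with 30 μM sample or 0.1% DMSO vehicle, and stimulated 48 h with 10% calf serum. Resazurin (10 μg/mL, 2 h) conversion was read as fluorescence at ex 535/em 580 nm and expressed as fold over unstimulated vehicle cells. Mean ± SD, n = 3, ANOVA/Tukey.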
A general note: Alamar Blue is a resazurin reagent that responds to reducing activity.

A short description of data set [1]: Antiproliferative activity in primary rat aortic VSMC assessed as inhibition of serum-induced DNA synthesis pretreated 30 mins prior serum addition measured after 20 hrs by BrdU incorporation assay. Conditions: Aorta. (In general: Uptake of a labelled nucleoside into DNA is a usual measure of proliferation.)
Data set [2] can be described thus: Antiproliferative activity against serum-stimulated primary rat aortic VSMC after 30 mins by resazurin conversion assay. The data set is classed as functional, tissue-based. The note with it: Aorta. The gist of the method: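 Sprague–Dawley rat thoracic aorta VSMC were seeded at 1 × 10^4 cells/well, serum-starved 24 h, pretreated 30 min with sample or vehicle (final DMSO 0.1%), then stimulated 48 h with 10% calf serum. They were then washed and given 10 μg/mL resazurin for 2 h, with fluorescence read at ex 535/em 580 nm. Signals were normalized to unstimulated vehicle cells. IC50 was obtained by nonlinear regression; mean ± SD from ≥3 independent experiments.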

Data set [3] in a line: Cytotoxicity against primary rat aortic VSMC as cell viability at 30 uM by trypan blue exclusion assay (reference value: 98+/-2%). Conditions: primary rat aortic vascular smooth muscle cells (VSMC), read-out: Activity. The data set is classed as cell-based.
For a further data set, the system named is A10. The experiment in a line: Antiproliferative activity against rat A10. Type of data set: functional, cell-based.

Consider `CC(C)=CCOc1c2occc2cc2ccc(=O)oc12`, for which, in the data set with VSMC, the outcome was inactive.

As for `C/C=C(/C)C(=O)O[C@H](COc1c2ccoc2cc2oc(=O)ccc12)C(C)(C)O`, the outcome with VSMC was inactive.

Turning to `CC(C)=CCOc1c2ccoc2cc2oc(=O)ccc12`, the result with VSMC was inactive. Same read-out and setting: the entry for `CC(C)(O)[C@H](O)COc1c2ccoc2cc2oc(=O)ccc12` is “inactive”. For orientation: IC50 means the concentration needed to halve the response being measured. As to `CC(C)=CCC/C(C)=C/Cc1cc2ccc(=O)oc2cc1O` [OSTRUTHIN], the figures for the IC50 in data set [1] and in data set [2] were 17 µM and 11 µM, respectively. Besides, the outcome in the data set with VSMC was Active. Moreover, the viability at 30 µM in data set [3] turned out to be 92%. Turning to `CC1(C)O[C@H]1COc1c2ccoc2cc2oc(=O)ccc12`, in the data set on VSMC, the result was inactive. Regarding `COc1ccc2ccc(=O)oc2c1CC=C(C)C` [OSTHOLE], in the data set on A10, the IC50 was 13.6 µM. Further, the result with VSMC was inactive.
